# In ChEMBL document CHEMBL1157717, “Design, synthesis and biological evaluation of 6-(benzyloxy)-4-methylquinolin-2(1H)-one derivatives as PDE3 inhibitors” (Bioorg Med Chem, 2010):
# Key:
# [1] = target: T1, cGMP-inhibited 3',5'-cyclic phosphodiesterase 3A (Homo sapiens, UniProt Q14432); test: Inhibition of human PDE3A by fluorescence microplate reader
# Summary of the method: (§1)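 IMAP fluorescence-polarization PDE assay: 1 ng PDE3A or PDE3B, 100 nM FAM-cAMP in IMAP reaction buffer, 60 min at room temperature. Binding reagent (1:600) added for a further 60 min at room temperature. Read at ex 485/em 528 nm, in duplicate. % activity is normalised to the no-enzyme and maximum-FP values. IC50 comes from a sigmoidal fit over 0.01–100 μM.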
# [2] = target: T2, cGMP-inhibited 3',5'-cyclic phosphodiesterase 3B (Homo sapiens, UniProt Q13370); test: Inhibition of human PDE3B by fluorescence microplate reader; summary of the method: as §1
# Target sequence in this assay (Q13370 whole entry): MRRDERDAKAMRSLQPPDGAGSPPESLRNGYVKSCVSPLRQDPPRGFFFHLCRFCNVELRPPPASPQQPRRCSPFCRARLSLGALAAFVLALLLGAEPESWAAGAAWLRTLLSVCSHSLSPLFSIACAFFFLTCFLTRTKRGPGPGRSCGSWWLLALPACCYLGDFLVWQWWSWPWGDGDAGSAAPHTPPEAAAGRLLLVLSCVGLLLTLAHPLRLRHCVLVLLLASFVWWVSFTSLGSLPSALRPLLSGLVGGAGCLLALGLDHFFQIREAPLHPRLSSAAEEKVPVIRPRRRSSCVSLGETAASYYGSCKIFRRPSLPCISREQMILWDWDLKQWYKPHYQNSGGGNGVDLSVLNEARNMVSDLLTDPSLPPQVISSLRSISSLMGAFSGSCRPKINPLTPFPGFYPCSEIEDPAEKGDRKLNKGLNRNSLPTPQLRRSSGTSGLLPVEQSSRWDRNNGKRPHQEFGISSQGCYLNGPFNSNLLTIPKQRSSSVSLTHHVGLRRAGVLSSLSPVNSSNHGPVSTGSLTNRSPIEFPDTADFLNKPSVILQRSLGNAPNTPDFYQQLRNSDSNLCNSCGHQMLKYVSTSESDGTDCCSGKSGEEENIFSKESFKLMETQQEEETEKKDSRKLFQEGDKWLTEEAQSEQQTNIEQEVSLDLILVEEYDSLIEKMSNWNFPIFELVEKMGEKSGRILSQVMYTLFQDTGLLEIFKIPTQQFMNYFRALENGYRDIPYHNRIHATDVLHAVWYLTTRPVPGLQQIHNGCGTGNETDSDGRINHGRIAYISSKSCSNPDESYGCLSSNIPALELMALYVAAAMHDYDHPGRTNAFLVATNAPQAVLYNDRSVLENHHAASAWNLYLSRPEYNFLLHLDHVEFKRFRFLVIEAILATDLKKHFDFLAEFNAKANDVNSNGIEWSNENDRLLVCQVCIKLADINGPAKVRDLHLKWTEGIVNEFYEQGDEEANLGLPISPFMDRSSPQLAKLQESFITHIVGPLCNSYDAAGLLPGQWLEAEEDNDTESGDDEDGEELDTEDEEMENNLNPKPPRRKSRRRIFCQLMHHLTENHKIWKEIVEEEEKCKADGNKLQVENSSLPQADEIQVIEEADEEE
# [3] = target: T1, cGMP-inhibited 3',5'-cyclic phosphodiesterase 3A; test: Ratio of IC50 for vesnarinone to IC50 for drug against human PDE3A by fluorescence microplate reader
# [4] = target: T2, cGMP-inhibited 3',5'-cyclic phosphodiesterase 3B; test: Ratio of IC50 for vesnarinone to IC50 for drug against human PDE3B by fluorescence microplate reader
# Target sequence in this assay (Q13370 whole entry, looked up): as the sequence (Q13370 whole entry) above
# [5] = Positive inotropic activity in isolated reserpine-treated Wistar rat whole atrium assessed as contraction at 1 uM (Rvb=100+/-3%); assay type: functional, Cardiac atrium
# Summary of the method: (§2)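 Male Wistar rats (250–350 g) received reserpine 5 mg/kg ip 24 h before thiopental anaesthesia. Whole atria were mounted in Krebs–Henseleit gassed with 95% O2/5% CO2, 35–37 °C, pH 7.35–7.45, under about 0.5 g resting tension with 40–50 min equilibration. Only tyramine (1.5 μM)-unresponsive preparations were used. Compounds were added cumulatively (1–100 μM), with isometric force and rate recorded. Values are mean ± SEM, six atria.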
# [6] = Positive inotropic activity in isolated reserpine-treated Wistar rat whole atrium assessed as contraction at 10 uM (Rvb=100+/-3%); assay type: functional, Cardiac atrium; summary of the method: as §2
# [7] = Positive inotropic activity in isolated reserpine-treated Wistar rat whole atrium assessed as contraction at 100 uM (Rvb=100+/-3%); assay type: functional, Cardiac atrium; summary of the method: as §2
# [8] = Positive inotropic activity in isolated reserpine-treated Wistar rat whole atrium assessed as heart rate at 10 uM (Rvb=100+/-2%); assay type: functional, Cardiac atrium; summary of the method: as §2
# [9] = Positive inotropic activity in isolated reserpine-treated Wistar rat whole atrium assessed as heart rate at 100 uM (Rvb=100+/-2%); assay type: functional, Cardiac atrium; summary of the method: as §2
# [10] = Positive inotropic activity in isolated reserpine-treated Wistar rat whole atrium assessed as contraction at 1 uM (Rvb=100+/-4%); assay type: functional, Cardiac atrium; summary of the method: as §2
# [11] = Positive inotropic activity in isolated reserpine-treated Wistar rat whole atrium assessed as contraction at 10 uM (Rvb=100+/-4%); assay type: functional, Cardiac atrium; summary of the method: as §2
# [12] = Positive inotropic activity in isolated reserpine-treated Wistar rat whole atrium assessed as contraction at 100 uM (Rvb=100+/-4%); assay type: functional, Cardiac atrium; summary of the method: as §2
# [13] = Positive inotropic activity in isolated reserpine-treated Wistar rat whole atrium assessed as heart rate at 1 uM (Rvb=100+/-3%); assay type: functional, Cardiac atrium; summary of the method: as §2
# [14] = Positive inotropic activity in isolated reserpine-treated Wistar rat whole atrium assessed as heart rate at 10 uM (Rvb=100+/-3%); assay type: functional, Cardiac atrium; summary of the method: as §2
# [15] = Positive inotropic activity in isolated reserpine-treated Wistar rat whole atrium assessed as heart rate at 100 uM (Rvb=100+/-3%); assay type: functional, Cardiac atrium; summary of the method: as §2
# [16] = target: T1, cGMP-inhibited 3',5'-cyclic phosphodiesterase 3A; test: Ratio of IC50 for vesnarinone to IC50 for drug against human PDE3A by fluorescence microplate reader
# [17] = target: T2, cGMP-inhibited 3',5'-cyclic phosphodiesterase 3B; test: Ratio of IC50 for vesnarinone to IC50 for drug against human PDE3B by fluorescence microplate reader
# Target sequence in this assay (Q13370 whole entry, looked up): as the sequence (Q13370 whole entry) above
# T1 sequence (Q14432 whole entry): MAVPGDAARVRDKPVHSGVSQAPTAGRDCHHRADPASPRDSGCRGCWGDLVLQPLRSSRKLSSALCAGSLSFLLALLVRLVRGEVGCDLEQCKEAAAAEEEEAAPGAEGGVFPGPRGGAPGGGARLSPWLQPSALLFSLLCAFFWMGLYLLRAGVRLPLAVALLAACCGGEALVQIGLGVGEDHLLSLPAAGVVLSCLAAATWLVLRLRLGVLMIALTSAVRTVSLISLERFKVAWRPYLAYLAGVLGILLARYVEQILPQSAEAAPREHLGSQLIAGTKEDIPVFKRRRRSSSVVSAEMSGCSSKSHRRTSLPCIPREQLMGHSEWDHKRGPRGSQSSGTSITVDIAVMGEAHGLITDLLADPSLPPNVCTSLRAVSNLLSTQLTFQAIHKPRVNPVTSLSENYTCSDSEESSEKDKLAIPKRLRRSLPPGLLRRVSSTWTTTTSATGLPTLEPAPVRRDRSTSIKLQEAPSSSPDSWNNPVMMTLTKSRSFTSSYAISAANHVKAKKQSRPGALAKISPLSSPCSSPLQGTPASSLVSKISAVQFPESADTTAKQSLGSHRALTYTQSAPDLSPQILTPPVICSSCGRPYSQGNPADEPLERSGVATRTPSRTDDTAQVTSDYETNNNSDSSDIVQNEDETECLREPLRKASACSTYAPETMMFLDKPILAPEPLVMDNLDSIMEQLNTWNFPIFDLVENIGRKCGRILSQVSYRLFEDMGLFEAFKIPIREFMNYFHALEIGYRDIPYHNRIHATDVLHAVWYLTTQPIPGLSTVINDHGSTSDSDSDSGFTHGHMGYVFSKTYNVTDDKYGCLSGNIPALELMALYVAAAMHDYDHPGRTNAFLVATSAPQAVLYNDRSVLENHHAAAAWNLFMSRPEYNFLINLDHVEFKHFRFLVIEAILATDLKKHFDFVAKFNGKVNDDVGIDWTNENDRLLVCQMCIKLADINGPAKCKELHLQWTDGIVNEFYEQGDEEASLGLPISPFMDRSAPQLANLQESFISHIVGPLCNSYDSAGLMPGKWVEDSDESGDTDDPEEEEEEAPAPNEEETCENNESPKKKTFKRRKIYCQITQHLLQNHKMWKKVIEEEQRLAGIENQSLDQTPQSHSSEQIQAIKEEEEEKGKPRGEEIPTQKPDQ
SMILES,IC50 [1] [µM],IC50 [2] [µM],also measured
Cc1cc(=O)[nH]c2ccc(OCc3cccc(C(=O)N4CCCC4)c3)cc12,0.64,1.2,–
Cc1cc(=O)[nH]c2ccc(OCc3cccc(C(=O)N4CCC(C)CC4)c3)cc12,0.43,1.61,–
CCN1CCN(C(=O)c2cccc(COc3ccc4[nH]c(=O)cc(C)c4c3)c2)CC1,1.44,1.93,Ratio IC50 [3]: 25; Ratio IC50 [4]: 8; Activity [5]: 101%; Activity [6]: 123%; Activity [7]: 146%; Activity [8]: 108%; Activity [9]: 116%
COc1ccc(C(=O)N2CCN(c3ccc4c(c3)CCC(=O)N4)CC2)cc1OC [VESNARINONE],10.7,13.2,Activity [10]: 102%; Activity [11]: 121%; Activity [12]: 141%; Activity [13]: 103%; Activity [14]: 109%; Activity [15]: 114%
Cc1cc(=O)[nH]c2ccc(OCc3cccc(C(=O)N4CCC(O)CC4)c3)cc12,1.35,0.91,–
Cc1cc(=O)[nH]c2ccc(OCc3cccc(C(=O)N4CCC(C(=O)O)CC4)c3)cc12,0.84,1.28,–
Cc1cc(=O)[nH]c2ccc(OCc3cccc(C(=O)N4CCN(CCO)CC4)c3)cc12,1.65,2.8,–
Cc1cc(=O)[nH]c2ccc(OCc3cccc(C(=O)N4CCC(=O)CC4)c3)cc12,1.26,1.14,–
Cc1cc(=O)[nH]c2ccc(OCc3cccc(C(=O)N4CCCCC4)c3)cc12,0.66,1.73,–
Cc1cc(=O)[nH]c2ccc(OCc3cccc(C(=O)N4CCN(C)CC4)c3)cc12,1.76,3.51,Ratio IC50 [16]: 6; Ratio IC50 [17]: 4
Cc1cc(=O)[nH]c2ccc(OCc3cccc(C(=O)N4CCOCC4)c3)cc12,1.34,1.54,–
